Assay outcomes deposited in PubChem by Broad Institute.
SR-BI HDL uptake – blocks mouse SR-BI lipid uptake from DiI-HDL; 0.96% of 320,000 active; ldlA[mSR-BI] CHO cells, DiI-HDL uptake fluorescence, 3 h; inhibition, % at 12.5 µM; Q61009;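 active = mean replicate inhibition of at least 70% and a set share of replicates each scoring 70 or more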;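 note: 0% = median of neutral control wells and 100% = median of positive control wells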
Target sequence (Q61009 whole entry, looked up): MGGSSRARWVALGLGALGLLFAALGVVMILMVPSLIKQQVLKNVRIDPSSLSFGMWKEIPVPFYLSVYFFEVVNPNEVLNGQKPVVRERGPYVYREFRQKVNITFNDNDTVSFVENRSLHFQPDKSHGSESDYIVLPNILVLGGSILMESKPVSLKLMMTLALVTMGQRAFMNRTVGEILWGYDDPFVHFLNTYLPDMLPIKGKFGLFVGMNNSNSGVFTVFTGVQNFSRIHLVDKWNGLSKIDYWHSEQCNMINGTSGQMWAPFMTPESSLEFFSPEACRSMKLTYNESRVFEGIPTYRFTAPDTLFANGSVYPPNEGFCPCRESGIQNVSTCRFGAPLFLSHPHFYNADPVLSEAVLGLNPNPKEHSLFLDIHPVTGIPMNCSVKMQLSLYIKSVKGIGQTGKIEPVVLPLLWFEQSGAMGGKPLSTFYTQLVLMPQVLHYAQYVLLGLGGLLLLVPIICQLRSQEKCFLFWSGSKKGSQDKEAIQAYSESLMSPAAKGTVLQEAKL
miR-122 sensor – blocks miR-122 activity in Huh7 sensor cells | Huh7 miR-122 Renilla luciferase sensor, 48 h; neutral wells = 0, positive control = 100 | activation (reporter increase), % at 12.5 µM | 0.3% of 340,000 active | AID 602342;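 active = mean replicate activation score at least 90 and every replicate individually at or above 90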;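 note: higher luciferase means less miR-122 activity so hits act as miR-122 inhibitors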
CAL PDZ FP-1 – CAL PDZ (human) peptide binding inhibition | Q9HD26 | purified CAL PDZ, TMR-peptide fluorescence polarization, 1 h | inhibition, % at 24.9 µM | 0.92% of 300,000 active | AID 602252;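 active = mean inhibition of at least 30% with at least half of replicates also reaching 30%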;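 note: 0% = DMSO neutral control and 100% = excess unlabeled competitor peptide PRC23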
CAL PDZ FP-2 – inhibitors of human CAL PDZ peptide binding | purified CAL PDZ, TMR-peptide fluorescence polarization, 1 h | AID 504414 | 0.02% of 330,000 active | Q9HD26 | inhibition, % at 20 µM;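 active = highest replicate inhibition of at least 40%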;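 note: plate controls were DMSO neutral control wells for no effect and unlabeled competitor peptide control wells for full effect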
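Material: tagged CAL PDZ protein CerCALP, purified; buffer or medium: sodium phosphate/NaCl buffer pH 7.4 with TCEP, IgG, Thesit; also added: fluorescent TMR peptide probe; schedule: 1 h incubation at room temperature before polarization reading; technique: fluorescence polarization from S- and P-plane intensities, G-factor corrected; control set: unlabelled peptide and DMSO controls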
ARNT-TACC3 inh – ARNT/TACC3 interaction disruption; 0.66% of 390,000 active; AlphaScreen His-ARNT PAS-B/GST-TACC3 binding, luminescence; TACC3 fragment carries E629A point mutation; inhibition, % at 9.99 µM; Q9Y6A5; AID 623870;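 active = mean inhibition of replicates at least 50% and at least half of replicates each reaching 50%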;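 note: 0% = complete ARNT plus TACC3 wells and 100% = ARNT alone without TACC3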
SR-BI DiI-HDL act – activators of SR-BI mediated HDL lipid uptake | CHO ldlA[mSR-BI] cells, DiI-HDL uptake fluorescence, 3 h; 100 = double the neutral-control signal | activation, % at 12.5 µM | 0.096% of 320,000 active | AID 504775;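 active = mean replicate activation of at least 60% and every replicate at or above 60%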;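 note: 0% = median plate neutral-control signal and 100% = twice that signal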
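material = CHO ldlA[mSR-BI] cells | medium = Ham's F12 with 0.5% BSA, HEPES 25 mM, pH 7.4 | reagent = fluorescent DiI-HDL, 10 µg/mL final | compound dosing = single-point compound dose | incubation = 3 h, 37 °C | measured by = bottom-read fluorescence, 550/595 nm | measure = HDL uptake via cellular fluorescence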
The depositor's hits bear a star; nt = no result given; + = active, no number; [ ] = dose if it differs, or a comment. Hits are enriched below; roughly 2.1% of the tested compounds scored in any of these assays.

SMILES	SR-BI HDL uptake	miR-122 sensor	CAL PDZ FP-1	CAL PDZ FP-2	ARNT-TACC3 inh	SR-BI DiI-HDL act
CCN(CC)CCCNc1ccc2ncn3c4ccc(O)cc4c(=O)c1c23	-14	nt	-6	3	74*	14
C#CCOCCOCCOCCNc1nc(N2CCN(C(=O)[C@H](CCCCN)n3cc([C@@H](N)C(C)CC)nn3)CC2)nc(N2CCN(C(=O)[C@H](Cc3ccc(O)cc3)n3cc([C@@H](N)CC(C)C)nn3)CC2)n1 (stereo partly drawn)	24	-4	0	0	30*	-24
Cc1ccc(S(=O)(=O)NCC[C@@H]2CC[C@@H](NC(=O)c3cnccn3)[C@H](CO)O2)cc1	nt	101*[16.7 µM]	nt	nt	-6	nt
Cc1cc(=O)oc2c(C)c(OCC(=O)N3CCN(c4ccc(F)cc4)CC3)ccc12	nt	-1	-8	-2	-1	nt
C[C@H](CO)N1C[C@H](C)[C@H](CN(C)C(=O)CC2CC2)Oc2cc(-c3cncnc3)ccc2S1(=O)=O	nt	-2[16.7 µM]	nt	nt	14	nt
COC(CNC(=O)c1ccc(N2CCc3ccccc32)c([N+](=O)[O-])c1)OC	29	nt	-2	0	-10	-29
COc1ccc(NC(=O)Nc2ccc3c(c2)C(=O)N([C@@H](C)CO)C[C@H](C)[C@@H](CN(C)S(=O)(=O)c2ccc(Cl)cc2)OCCCC[C@H](C)O3)cc1	nt	-3[16.7 µM]	nt	nt	-2	nt
Nc1nonc1C(=O)N/N=C/c1cc(Br)ccc1O	138*	nt	0	-1	nt	-138
CCOC(=O)c1ccc(NC(=O)c2ccc(OC(C)C)c(OC)c2)cc1	92*	nt	-2	-2	-3	-92
Cc1ccc(S(=O)(=O)N(C)C[C@H]2OCCCC[C@@H](C)Oc3ccc(NC(=O)CCC(F)(F)F)cc3C(=O)N([C@H](C)CO)C[C@H]2C)cc1	nt	2[16.7 µM]	nt	nt	0	nt
CO[C@@H]1CN(C)C(=O)c2ccc(NS(=O)(=O)c3ccccc3C)cc2OC[C@H](C)N(C)C[C@H]1C	nt	nt	nt	nt	-4	nt
Cc1ccc2nc(NC(=O)c3ccco3)sc2c1	15	15	-1	-4	-1	-15
O=C1OC(c2ccccc2)(c2ccccc2)c2ccccc21	1	nt	4	55*	-8	-1
CC(C)CNC(=S)NC1CCCC1	4	-9	140*	nt	-18	-4
Cc1cc(S(=O)(=O)Nc2ccc3cn[nH]c3c2)c(C)cc1Cl	-1	144*	-7	-1	nt	1
Cc1ccccc1NC(=O)Cn1nc(C(=O)O)c2ccccc2c1=O	nt	6	-1	-1	-1	nt
O=C(c1ccccc1)N1CC[C@@H]2[C@@H](CO)Nc3ccc(C#Cc4cccnc4)cc3[C@@H]21	nt	2[16.7 µM]	nt	nt	-2	nt
O=C(Nc1ccc(F)cc1F)Nc1csc2ccccc12	nt	-2	nt	nt	nt	nt
COc1ccc(S(=O)(=O)Nc2cc3c4c(oc3c3ccccc23)CC(C)(C)CC4=O)cc1	29	39	-1	-4	9	-29
Cc1ccc(S(=O)(=O)Nc2ccc3c(c2)C(=O)N([C@H](C)CO)C[C@@H](C)[C@@H](CN(C)C(=O)c2ccncc2)OCCCC[C@H](C)O3)cc1	nt	8[16.7 µM]	nt	nt	-4	nt
CCCc1cc(C(=O)OC)c2ccccc2n1	-77	nt	-6	0	2	77*
CC(=NNC(=O)c1ccncc1)c1ccccc1O	55	1	-2	-3	61*	-55
COC(=O)C[C@@H]1CC[C@H]2[C@H](COc3ccc(NC(=O)NC(C)C)cc3C(=O)N2C)O1	nt	0[16.7 µM]	nt	nt	nt	nt
Cc1ccc(OCC(=O)N/N=C/c2cccc3cccnc23)cc1	-5	1	1	-2	64*	5
O=C(Nc1nnc(-c2ccccc2)o1)C1CCCN1S(=O)(=O)c1cccs1 (stereo not drawn)	-36	-3	-1	-2	45*	36
SMILES	SR-BI HDL uptake	miR-122 sensor	CAL PDZ FP-1	CAL PDZ FP-2	ARNT-TACC3 inh	SR-BI DiI-HDL act
C[C@@H]1CCCCO[C@@H](CN(C)C(=O)CCCN(C)C)[C@H](C)CN([C@@H](C)CO)C(=O)c2cc(NC(=O)c3ccncc3)ccc2O1	nt	-2[16.7 µM]	nt	nt	-7	nt
Cc1ccc(S(=O)(=O)N2CCOCC2)cc1C(=O)OCC(=O)N1CCc2ccccc2C1	76*	4	-2	0	14	-76
C/C(CC(=O)Nc1ccc(N(C)C)cc1)=N\NC(=O)c1ccccn1	7	-4	nt	0	52*	-7
CO[C@@H](CN(C)C(=O)c1ccccc1F)[C@@H](C)CN([C@@H](C)CO)S(=O)(=O)c1ccc(C)cc1	nt	nt	nt	nt	9	nt
O=C(C(c1ccccc1)c1ccccc1)N1CCN(Cc2ccncc2)CC1	1	-1	-2	-1	-6	-1
C[C@@H]1CN([C@@H](C)CO)C(=O)c2cccc(NC(=O)c3ccncc3)c2O[C@@H]1CN(C)C	nt	112*[16.7 µM]	nt	nt	-8	nt
COc1cc2c(cc1NC(=O)C(Cl)Cl)-c1ccc(NC(=O)C(Cl)Cl)cc1C2	83*	nt	-4	0	0	-83
Cc1ccc(-n2c(C)cc(/C=N/NC(=O)c3ccncc3)c2C)cc1	30	-4	1	0	6	-30
COc1ccc(OCC(=O)Nc2ccc3c(c2)nc(CN2CCCC2)n3C)cc1	20	1	58*	-1	-12	-20
O=C1c2cccnc2C(=O)N1CO	3	-4	0	0	11	-3
Nc1nc(N)nc(-c2ccccn2)n1	-9	-5	-1	nt	64*	9
CC(=O)OCC12COC3c4ccccc4OC(C)(CC1C)C3C2C (stereo not drawn)	6	-1	51*	0	-8	-6
CCOC(=O)C1=C(COC(=O)/C=C/c2ccc(OCC)c(OC)c2)NC(=O)NC1C (stereo not drawn)	83*	nt	-4	-3	2	-83
Cc1ccc(-c2nc(N/N=C/c3ccccc3[N+](=O)[O-])c3ccccc3n2)cc1	87*	7	nt	-1	31	-87
COc1ccc(N2CCN(C(=O)Cn3nnc(-c4ccccc4N)n3)CC2)cc1	83*	nt	-2	-1	-7	-83
O=c1nccc(Nc2ccccc2)[nH]1	10	nt	63*	0	4	-10
O=S(=O)(c1ccccc1)N1CCN=C1SCc1ccc(Cl)cc1	-2	nt	44*	-1	0	2
CC(=O)N1[C@H](CO)[C@@H]2c3ccccc3N(C(=O)c3ccccc3)C[C@@H]21	nt	-9[16.7 µM]	nt	nt	2	nt
Cc1noc(C)c1COC(=O)c1cccnc1Cl	-11	-7	-5	-2	-1	11
C[C@H]1CN([C@@H](C)CO)C(=O)c2cccc(NC(=O)c3ccncc3)c2O[C@H]1CN(C)S(C)(=O)=O	nt	-10[16.7 µM]	nt	nt	-6	nt
CC(=O)Nc1cccc(NC(C)=O)n1	6	-8	-1	-2	-1	-6
